Data: paper PMC3102230 (Chemistry & biology, 2011)
Read-outs that look alike come from different tables or passages of the source.

Legend:
[1] = test system: E. coli EF-G; experiment: Malachite green ribosome-dependent GTPase; format: biochemical; conditions: for effect on rdGTPase activity of EF-G, ribosomes lacking L7/L12: E. coli 70SΔL7/L12 ribosomes, 12 hours at 20 °C (Figure 2G)
[2] = test system: S. faecalis TetM; experiment: Malachite green rdGTPase assay, TetM; format: biochemical; conditions: for effect on rdGTPase activity of TetM: E. coli 70S ribosomes, 1 μM ThS or 5 μM MiC (Figure 2B)
[3] = test system: E. coli EF4; experiment: Malachite green rdGTPase assay, EF4; format: biochemical; conditions: for effect on rdGTPase activity of EF4: E. coli 70S ribosomes, 1 μM ThS or 5 μM MiC (Figure 2C); for effect on rdGTPase activity of EF4, ribosomes lacking L7/L12: E. coli 70SΔL7/L12 ribosomes, 12 hours at 20 °C (Figure 2H)
[4] = test system: E. coli BipA; experiment: Malachite green rdGTPase assay, BipA; format: biochemical; conditions: for effect on rdGTPase activity of BipA: E. coli 70S ribosomes, 1 μM ThS or 5 μM MiC (Figure 2D); for effect on rdGTPase activity of BipA, ribosomes lacking L7/L12: E. coli 70SΔL7/L12 ribosomes, 12 hours at 20 °C (Figure 2I)
[5] = test system: E. coli EF-GΔG′; experiment: Malachite green rdGTPase assay, EF-GΔG′; format: biochemical
[6] = test system: E. coli lysate-based system; experiment: In vitro coupled transcription-translation assay; format: biochemical; conditions: read-out: IC50, in vitro transcription-translation (synthesis of GFP); E. coli in vitro coupled transcription-translation system (Figure S3)
In short: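 Coupled transcription-translation in an E. coli lysate-based system, run with or without test compound. GFP fluorescence was scanned with a blue laser module, and the images were quantified.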

[7] = test system: E. coli IF2
[8] = test system: Tet(O); experiment: rdGTPase assay, Tet; format: biochemical; conditions: data not shown
[9] = test system: PRE complex; experiment: EF-G catalysed translocation assay; format: biochemical; conditions: 10 μM Evn, E. coli fMetPhe-tRNAPhe(Prf16/20)
In short: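 Initiation complex: ribosomes (2 μM), MFK mRNA (8 μM), IF1/IF2/IF3 (3 μM each), 1 mM GTP, [35S]fMet-tRNAfMet (3 μM), 25 min, buffer A pH 7.5, 37 °C. Combined with EF-Tu ternary complex for 45 sec. PRE complex sucrose-cushion purified (20 mM Mg2+). 0.1 μM PRE ± test compound stopped-flow mixed with 5 μM EF-G, 1 mM GTP. Proflavin excitation 460 nm, 495 nm long-pass. Double-exponential fits.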

[10] = test system: IF2-dependent 70SIC formation; experiment: IF2-dependent 70SIC formation light scattering assay; format: biochemical, E. coli
In short: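 Stopped-flow light scattering at 436 nm excitation with a 455 nm cut-off filter. It was premixed with test compound (0–5 μM), then rapidly mixed with 0.3 μM 50S subunits. All concentrations are final after mixing.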

[11] = test system: POST complex; experiment: EF4-mediated back-translocation assay; format: biochemical, E. coli; conditions: 5 μM Evn
In short: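 POST complex formed from initiation and ternary complexes plus EF-G (0.2:1 to ribosomes) and 1 mM GTP, 37 °C, 10 min, then sucrose-cushion purified. 0.1 μM POST premixed with 0.15 μM tRNAfMet was stopped-flow mixed with 3 μM EF4, 0.5 mM GDPNP and test compound at 0–5 μM (final). Proflavin excitation 460 nm, 495 nm long-pass. Traces fit to a three-step back-translocation kinetic model.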

[12] = E. coli 70S ribosomes, 1 μM ThS or 5 μM MiC (Figure 2A)
[13] = E. coli 70S ribosomes, 1 μM ThS or 5 μM MiC (Figure 2F)

## C/C=C(\NC(=O)c1csc(-c2csc(-c3ccc4c(n3)-c3csc(n3)[C@H]([C@@H](C)O)NC(=O)c3csc(n3)[C@H](C(C)C)NC(=O)c3csc(n3)/C(=C/C)NC(=O)[C@H]([C@@H](C)O)NC(=O)c3csc-4n3)n2)n1)C(=O)NC[C@@H](C)O [MiC, micrococcin]
[1]; [12]
  effect on rdGTPase activity of EF-G: enhanced
[1]
  effect on rdGTPase activity of EF-G, ribosomes lacking L7/L12: inhibited
[2]
  effect on rdGTPase activity of TetM: inhibited
[3]
  effect on rdGTPase activity of EF4: inhibited
  effect on rdGTPase activity of EF4, ribosomes lacking L7/L12: inhibited
[4]
  effect on rdGTPase activity of BipA: inhibited
  effect on rdGTPase activity of BipA, ribosomes lacking L7/L12: inhibited
[5]; [13]
  effect on rdGTPase activity of EF-GΔG′: inhibit, rather than stimulate
[6]
  IC50: ~3000 nM

## C=C(NC(=O)C(=C)NC(=O)c1csc(C2=N[C@@H]3c4csc(n4)[C@H]4NC(=O)c5csc(n5)[C@H]([C@](C)(O)[C@@H](C)O)NC(=O)[C@H]5CSC(=N5)/C(=C/C)NC(=O)[C@H]([C@@H](C)O)NC(=O)c5csc(n5)[C@]3(CC2)NC(=O)[C@H](C)NC(=O)C(=C)NC(=O)[C@H](C)NC(=O)[C@H]([C@@H](C)CC)N[C@@H]2C=Cc3c([C@H](C)O)cc(nc3[C@H]2O)C(=O)O[C@@H]4C)n1)C(N)=O [ThS, thiostrepton]
[1]; [12]
  effect on rdGTPase activity of EF-G: inhibited
[1]
  effect on rdGTPase activity of EF-G, ribosomes lacking L7/L12: inhibited
[2]
  effect on rdGTPase activity of TetM: inhibited
[3]
  effect on rdGTPase activity of EF4: inhibited
  effect on rdGTPase activity of EF4, ribosomes lacking L7/L12: inhibited
[4]
  effect on rdGTPase activity of BipA: inhibited
  effect on rdGTPase activity of BipA, ribosomes lacking L7/L12: inhibited
[5]; [13]
  effect on rdGTPase activity of EF-GΔG′: inhibited
[6]
  IC50: ~3000 nM
[7]; E. coli 70S ribosomes, 1 μM ThS or 5 μM MiC (Figure 2E)
  effect on rdGTPase activity of IF2: inhibited

## COC[C@H]1O[C@@H](O[C@@H]2OC[C@@H]3O[C@@]4(OC[C@@H](OC(=O)c5c(C)cc(O)cc5O)[C@@H]5OCO[C@H]54)O[C@H]3[C@H]2O)[C@@H](OC)[C@@H](O)[C@@H]1O[C@@H]1O[C@H](C)[C@H](OC)[C@H](O[C@@H]2O[C@H](C)[C@H]3O[C@]4(C[C@@H](O)[C@H](O[C@H]5C[C@@H](O[C@H]6C[C@](C)([N+](=O)[O-])[C@@H](OC)[C@H](C)O6)[C@H](OC(=O)c6c(C)c(Cl)c(O)c(Cl)c6OC)[C@@H](C)O5)[C@@H](C)O4)O[C@]3(C)[C@@H]2O)[C@H]1O [Evn, evernimicin]
[1]; increasing concentrations of Evn (Figure 5B)
  effect on rdGTPase activity of EF-G: little or no effect
[2]; increasing concentrations of Evn (Figure 5D)
  effect on rdGTPase activity of Tet(M): little or no effect
[3]; read-out: IC50, inhibition of EF4 rdGTPase, E. coli 70S ribosomes (Figure 5F)
  IC50: ~3000 nM
[4]; read-out: IC50, inhibition of BipA rdGTPase, E. coli 70S ribosomes (Figure 5E)
  IC50: ~20 µM
[5]; increasing concentrations of Evn (Figure 5C)
  effect on rdGTPase activity of EF-GΔG′: little or no effect
[8]
  effect on rdGTPase of Tet(O): does not inhibit
[9]; control 1.3 ± 0.1 s^−1
  apparent rate constant of translocation, Step 2: 3.5 ± 0.2 s⁻¹
[9]; control 20.7 ± 0.6 s^−1
  apparent rate constant of translocation, Step 1: 28.1 ± 0.7 s⁻¹
[10]; 5 μM Evn
  effect on IF2-dependent light scattering (70SIC formation): almost all IF2-dependent light scattering was abolished
[10]; read-out: apparent Ki for inhibition of IF2-dependent 70SIC formation, reciprocal of IF2-dependent light scattering increase at 1 sec vs. Evn concentration
  Ki: 1800 ± 200 nM
[11]
  effect on EF4-catalyzed component of back-translocation: completely abolished
[6]
  IC50: ~2000 nM
[7]; increasing concentrations of Evn (Figure 5A)
  effect on rdGTPase activity of IF2: strongly inhibits
[7]; read-out: IC50, inhibition of IF2 rdGTPase, E. coli 70S ribosomes (Figure 5A)
  IC50: ~7 µM
